# This is a sample that favours compounds with a hit; in the whole collection about 1.8% have one here.
# Scp-1 inhibitor – inhibitors of human Scp-1 phosphatase | 340,000 tested, 0.88% active | Q9GZU7 | inhibition, % at 20 µM | Recombinant Scp1, phosphopeptide, malachite green phosphate absorbance;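 active means inhibition above about 50% at 20 µM, limit read from the data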
#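 Material – SCP-1 phosphatase catalytic domain, residues 76-261 · Buffer or medium – Acidic Tris acetate buffer with magnesium and detergent · Also added – Phospho 17-mer peptide substrate · Compound – single 20 µM dose, 1% DMSO · Times – 45 min room-temperature reaction, 5 min colour, 30 min stabiliser · Technique – Phosphate-binding colour reagent, absorbance read at 630 nm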
# SUMO1 PPI mod – SUMO1-SIM interaction modulation | inhibition, % at 20 µM | 360,000 tested, 0.33% active | SUMO1 binding to a labelled peptide, TR-FRET, 1 h | P63165; in the data active means inhibition above about 37%
# LMPTP inh – blocks human LMPTP phosphatase | 360,000 tested, 0.22% active | recombinant LMPTP-A, OMFP fluorogenic substrate, fluorescence intensity | inhibition, % at 20 µM | P24666;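 active means compounds that cut the enzyme signal by at least half of the control window in the single-dose screen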
#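 test system = LMPTP-A | amount = 0.625 nM LMPTP-A final | reagent = fluorogenic phosphatase substrate OMFP at 400 µM final | incubation = 50 min at room temperature | benchmarks = no-enzyme low control, uninhibited high control | medium = Bis-Tris pH 6.0, DTT, detergent | signal = fluorescence intensity of OMFP turnover product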
# DNMT1 block – inhibitors of human DNMT1; inhibition (reported as % activation of signal), % at 10 µM; P26358; AID 588458; DNMT1 molecular beacon, Hinp1I cleavage, fluorescence; 360,000 tested, 0.83% active; in the data active means inhibition above about 50%
# STEP inh – blocks human striatal-enriched tyrosine phosphatase; inhibition, % at 20 µM; AID 588621; 360,000 tested, 0.25% active; recombinant STEP, OMFP fluorogenic substrate, fluorescence; P54829;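 active means inhibition at 20 µM, scaled per plate between control wells, above about 37%, limit read from the data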
#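 Test system: STEP tyrosine phosphatase / Reagent: OMFP at 25 µM / Doses: 20 µM, 1% DMSO / Read-out: percent inhibition scaled to no-enzyme and uninhibited-enzyme controls, plate-pattern corrected / Detection: FITC-channel fluorescence of OMFP product / Medium: Bis-Tris buffer pH 6.0, 2.5 mM DTT, 0.005% Tween 20 / Schedule: 20 min at room temperature, dark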
# HKDC1 inh – inhibitors of human hexokinase HKDC1; Q2TB90; recombinant HKDC1, G6PDH/diaphorase resazurin coupled fluorescence; inhibition, % at 20 µM; 340,000 tested, 0.16% active;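 active means inhibition above about 35% when tested at 20 µM, limit read from the data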
# Target sequence (Q2TB90 whole entry, looked up): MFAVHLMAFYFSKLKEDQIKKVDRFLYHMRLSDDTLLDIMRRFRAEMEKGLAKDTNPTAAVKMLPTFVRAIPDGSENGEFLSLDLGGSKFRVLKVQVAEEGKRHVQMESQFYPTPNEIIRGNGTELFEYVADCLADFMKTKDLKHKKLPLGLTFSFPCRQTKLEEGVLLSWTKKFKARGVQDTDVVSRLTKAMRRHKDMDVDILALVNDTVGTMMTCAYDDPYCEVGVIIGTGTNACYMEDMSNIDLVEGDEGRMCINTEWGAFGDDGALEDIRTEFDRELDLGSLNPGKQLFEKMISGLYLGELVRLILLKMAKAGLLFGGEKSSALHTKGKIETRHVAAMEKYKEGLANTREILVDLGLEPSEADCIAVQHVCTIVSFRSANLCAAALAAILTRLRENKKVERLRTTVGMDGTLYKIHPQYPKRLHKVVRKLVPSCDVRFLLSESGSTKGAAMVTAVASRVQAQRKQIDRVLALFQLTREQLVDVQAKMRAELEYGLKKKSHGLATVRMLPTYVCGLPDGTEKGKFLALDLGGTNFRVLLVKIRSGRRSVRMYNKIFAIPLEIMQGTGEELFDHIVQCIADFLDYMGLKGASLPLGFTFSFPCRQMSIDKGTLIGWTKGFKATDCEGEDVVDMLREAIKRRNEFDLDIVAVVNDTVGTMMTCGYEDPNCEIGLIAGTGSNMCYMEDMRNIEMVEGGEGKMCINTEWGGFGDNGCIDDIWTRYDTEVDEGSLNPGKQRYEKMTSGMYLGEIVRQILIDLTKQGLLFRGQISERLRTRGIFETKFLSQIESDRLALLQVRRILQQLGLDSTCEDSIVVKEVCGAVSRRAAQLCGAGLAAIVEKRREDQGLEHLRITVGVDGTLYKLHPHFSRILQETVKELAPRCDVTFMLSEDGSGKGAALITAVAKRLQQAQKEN
#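 Assay system: recombinant HKDC1 hexokinase; detection: coupled resazurin fluorescence, excitation 525 nm, emission 613 nm; benchmarks: DMSO-plus-enzyme-mix negative control, buffer-substituted positive control; compound dosing: single 20 µM dose; schedule: 90 min at room temperature in dark; also added: glucose plus 1 mM ATP as hexokinase substrates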
# A number is an active result; - = inactive; . = no result given.
SMILES,Scp-1 inhibitor,SUMO1 PPI mod,LMPTP inh,DNMT1 block,STEP inh,HKDC1 inh
CC(C)Oc1ccc(N2CC(C(=O)Nc3ccccc3C(=O)NC3CC3)CC2=O)cc1 (stereo not drawn),-,-,-,-,-,-
CC(=O)Nc1ccc(C(=O)Nc2nc(-c3cccnc3)cs2)cc1,-,60,-,-,-,-
Cc1ccc2[nH]c(=O)c(CN(CCO)C(=O)N(C)C)cc2c1,-,-,-,-,-,-
Oc1ccc(-c2cnns2)c(O)c1,-,-,-,-,-,45
CCn1cc(C(=O)O)c(=O)c2cc(F)c(N3CCN(C(=O)Nc4ccccc4)CC3)cc21,-,-,51.2,-,-,-
COC(=O)c1ccccc1NC(=O)CSc1nc(NC(=O)c2ccccc2)c2c(C)c(C)oc2n1,-,67,-,-,-,-
O=C(N/N=C/c1ccco1)c1cccc(NC(=O)c2ccccc2Cl)c1,-,-,-,-,-,-
COc1cccc(C(=O)NC(=S)N2c3ccccc3CC2C)c1OC (stereo not drawn),-,43,-,-,-,-
CCOCCCNC(=O)Cn1cnc2sc(C)c(S(=O)(=O)N3CCN(c4ncccn4)CC3)c2c1=O,-,-,-,-,-,-
O=c1c2cc(Br)ccc2nc(-c2ccc(Cl)cc2)n1O,65,-,51,-,96,-
O=C(Oc1ccc([N+](=O)[O-])cc1)C1CC(=O)N(c2ccc3c(c2)OCCO3)C1 (stereo not drawn),69,-,-,-,-,-
COc1cc(C)c2c(c1C=O)Oc1c(c(C)c(O)c3c1C(O)OC3=O)OC2=O (stereo not drawn),-,77.9,-,-,-,-
O=C(N/N=C/c1cccc([N+](=O)[O-])c1)c1ccc(COc2ccccc2-c2ccccc2)cc1,-,-,-,-,-,-
Cn1cc([N+](=O)[O-])c(C(=O)Nc2ccc(-c3nc4ccccc4o3)cc2)n1,-,46,-,-,-,-
N=c1c2c3c(sc2nc2n1CCCCC2)CCCCC3,-,-,-,-,42.0,-
CCCCCCCCCCCC1N=C(N)NC(CCCO)=C1C(=O)OC (stereo not drawn),-,103,-,-,-,-
Nc1ccccc1-c1nnc(SCC(=O)Nc2ccccc2OC(F)F)[nH]c1=O,-,-,-,-,-,-
N=C1/C(=C\c2ccc(-c3cccc(Cl)c3)o2)C(=O)N=C2SC=C(c3ccccc3)N12,-,-,-,61,-,-
CC(=O)NC(Cc1ccccc1)C(=O)OCC(=O)c1ccccc1 (stereo not drawn),-,-,-,-,-,-
CCC(CO)N=CC1=C(O)CC(C)(C)CC1=O (stereo not drawn),-,-,-,-,-,-
Cc1csc2nc(O)c(C(=O)NCc3ccc4c(c3)OCO4)c(=O)n12,-,-,53,-,-,-
O=C1Nc2ccccc2C1(c1ccccc1)c1ccccc1,-,-,-,-,-,-
Cc1cc(C)c(S(=O)(=O)Nc2ccc(O)cc2)cc1C,-,-,-,-,-,-
CN(Cc1ccccc1)C(c1ccnc2ccccc12)c1nnnn1-c1ccc2c(c1)OCCO2 (stereo not drawn),.,-,-,.,.,.
O=S(=O)(c1ccccc1)N1CCC(n2cnc3ccccc32)CC1,-,-,-,-,-,-
SMILES,Scp-1 inhibitor,SUMO1 PPI mod,LMPTP inh,DNMT1 block,STEP inh,HKDC1 inh
COc1ccc(CNc2nc(NCc3ccc(OC)cc3)c3[nH]cnc3n2)cc1,-,-,77.5,-,-,-
O=C1C(=Cc2cn(-c3ccccc3)nc2-c2ccc(OCc3ccccc3)cc2)SC(=S)N1CCS(=O)(=O)O,.,90,88,-,-,.
O=C(COC(=O)CC1CCS(=O)(=O)C1)Nc1ccc(F)cc1 (stereo not drawn),-,-,-,-,-,-
Cc1c(CCC(=O)O)c(=O)oc2cc3occ(-c4ccc(Cl)cc4)c3cc12,-,-,-,-,-,-
Cc1ccccc1-n1nc2c(c1NC(=O)C(C)(C)C)CS(=O)(=O)C2,-,-,-,-,-,-
O=C1NN(c2ccccc2)C(=O)/C1=C\c1ccc(-c2cc([N+](=O)[O-])ccc2O)o1,87,-,84,-,46,-
Cc1noc(C)c1C(=O)N(CC(=O)Nc1ccc(Cl)c(C(F)(F)F)c1)Cc1ccco1,-,-,-,-,-,-
COc1ccc(NC(=O)c2cccc(N3C(=O)C4C5C=CC(C5)C4C3=O)c2)cc1Cl (stereo not drawn),-,-,-,-,-,-
C[C@@H](c1ccccc1)N1C[C@H]2CCCN2c2cc(Br)ccc2S1(=O)=O,-,-,-,-,-,-
O=[N+]([O-])c1ccc(-c2ccc(/C=N/Nc3nc(N4CCCC4)nc(N4CCCC4)n3)o2)cc1,-,-,-,-,-,-
Cc1cc(N2CCN(c3nc(-c4ccc([N+](=O)[O-])cc4)cs3)CC2)c2ccccc2n1,-,-,95.4,-,-,-
O=C(c1ccccc1)c1coc(-c2ccccc2)c1,-,-,-,-,-,-
Cn1c(=O)c(NCCO)c2c3c(cccc31)C(=O)c1ccccc1-2,-,-,-,142,-,-
Nc1ccc(N)c(C(=O)O)c1,96,105,81,117,96,36
COc1ccc(-c2cc3c(=O)n(CC(=O)N4CCCC4)ncn3n2)cc1,-,58,-,-,-,-
CCN(C(=O)CSc1nnc(Nc2ccc(OC)cc2)s1)C1CCS(=O)(=O)C1 (stereo not drawn),-,49,-,-,-,-
O=C(CCCn1c(SCC(=O)NC2CCCCC2)nc2ccccc2c1=O)NCC1CCCO1 (stereo not drawn),-,-,-,-,-,-
O=C(Nc1ccc2oc(=O)ccc2c1)c1ccc(-c2ccccc2[N+](=O)[O-])o1,-,57.2,-,-,-,-
Cc1cc(N2CCC(C)CC2)nc2cccc(O)c12,-,-,62,-,-,-
O=C(CCCn1c(SCC(=O)c2ccc(O)c(O)c2)nc2ccccc2c1=O)NCC1CCCO1 (stereo not drawn),-,-,51,-,-,-
C=C1C(=O)O[C@@H]2[C@H]1CC[C@H](C)[C@]1(O)CCC(=O)[C@@]21C,-,-,-,-,-,-
CCn1cc(C(=O)O)c(=O)c2cc(F)c(N3CCN(C(=S)NC(=O)c4ccccc4F)CC3)cc21,-,-,69.6,-,-,-
O=C(NCc1ccc2c(c1)OCO2)c1ccc(Br)cc1,-,-,-,-,-,-
COc1ccc(NS(=O)(=O)c2cccc(C(=O)N3CCCC(C)C3)c2)cc1 (stereo not drawn),-,-,-,-,-,-
O=C1C(Cc2ccccc2)SC(=Nc2ccccc2)N1c1ccccc1 (stereo not drawn),-,-,-,-,-,-
